Results from ChEMBL document CHEMBL3351712, “Synthesis and antiviral evaluation of 2-amino-6-carbamoylpurine dioxolane nucleoside derivatives and their phosphoramidates prodrugs” (Bioorg Med Chem, 2014).

How the values were obtained:
[1] = tested on: Human immunodeficiency virus 1; test: Antiviral activity against HIV1; type: functional, organism-based
In short: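 Antiviral assay run in primary human lymphocytes.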

Hepatitis B virus = test: Antiviral activity against Hepatitis B virus; type: functional, organism-based
In short: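 Anti-HBV activity measured in HepG2 cells.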

PBMC = test: (§1) Cytotoxicity against human PBMC; type: cell-based; conditions: pbmc
CCRF-CEM = test: Cytotoxicity against human CEM cell; type: functional
Vero = test: (§2) Cytotoxicity against african green monkey Vero cells; type: cell-based; conditions: chlorocebus sabaeus, vero
HepG2 = test: Cytotoxicity against human HepG2 cells; type: functional
[2] = as §1; type: cell-based; conditions: PBMC (peripheral blood mononuclear cells)
[3] = as §2; type: cell-based; conditions: chlorocebus sabaeus, Vero cells

Compound: CCCCCCCC(=O)Nc1nc(N)nc2c1ncn2[C@H]1CO[C@@H](CO)O1
- EC50 [1]: 21 µM
- EC90 [1]: 56 µM
- EC50 (Hepatitis B virus): > 10 µM
- EC90 (Hepatitis B virus): > 10 µM
- CC50 (PBMC): > 100 µM
- CC50 (CCRF-CEM): > 100 µM
- CC50 (Vero): > 100 µM
- CC50 (HepG2): > 100 µM

Compound: CC(=O)Nc1nc(N)nc2c1ncn2[C@H]1CO[C@@H](CO)O1
- EC50 [1]: 0.56 µM
- EC90 [1]: 12 µM
- EC50 (Hepatitis B virus): > 10 µM
- EC90 (Hepatitis B virus): > 10 µM
- CC50 (PBMC): > 100 µM
- CC50 (CCRF-CEM): > 100 µM
- CC50 (Vero): > 100 µM
- CC50 (HepG2): > 100 µM

Compound: CCCCCCCCCCCCCCCC(=O)Nc1nc(N)nc2c1ncn2[C@H]1CO[C@@H](CO)O1
- EC50 [1]: 1.2 µM
- EC90 [1]: 6 µM
- EC50 (Hepatitis B virus): > 10 µM
- EC90 (Hepatitis B virus): > 10 µM
- CC50 (PBMC): > 100 µM
- CC50 (CCRF-CEM): > 100 µM
- CC50 (Vero): 90 µM
- CC50 (HepG2): > 100 µM

Compound: CCCCCCCC/C=C\CCCCCCCC(=O)Nc1nc(N)nc2c1ncn2[C@H]1CO[C@@H](CO)O1
- EC50 [1]: 3.5 µM
- EC90 [1]: 13 µM
- EC50 (Hepatitis B virus): > 10 µM
- EC90 (Hepatitis B virus): > 10 µM
- CC50 [2]: 76 µM
- CC50 (CCRF-CEM): 13 µM
- CC50 [3]: 19 µM
- CC50 (HepG2): 11 µM

Compound: CCCCCCCCCC(=O)Nc1nc(N)nc2c1ncn2[C@H]1CO[C@@H](CO)O1
- EC50 [1]: 26 µM
- EC90 [1]: 65 µM
- EC50 (Hepatitis B virus): > 10 µM
- EC90 (Hepatitis B virus): > 10 µM
- CC50 (PBMC): > 100 µM
- CC50 (CCRF-CEM): 65 µM
- CC50 (Vero): > 100 µM
- CC50 (HepG2): > 100 µM

Compound: CCCCCCCCCCCCCC(=O)Nc1nc(N)nc2c1ncn2[C@H]1CO[C@@H](CO)O1
- EC50 [1]: 6.5 µM
- EC90 [1]: 27 µM
- EC50 (Hepatitis B virus): > 10 µM
- EC90 (Hepatitis B virus): > 10 µM
- CC50 (PBMC): > 100 µM
- CC50 (CCRF-CEM): 4.6 µM
- CC50 (Vero): 7.7 µM
- CC50 (HepG2): 56 µM

Compound: CCCC(=O)Nc1nc(N)nc2c1ncn2[C@H]1CO[C@@H](CO)O1
- EC50 [1]: 9.2 µM
- EC90 [1]: 38 µM
- EC50 (Hepatitis B virus): > 10 µM
- EC90 (Hepatitis B virus): > 10 µM
- CC50 (PBMC): > 100 µM
- CC50 (CCRF-CEM): > 100 µM
- CC50 (Vero): > 100 µM
- CC50 (HepG2): > 100 µM

Compound: CCCCCC(=O)Nc1nc(N)nc2c1ncn2[C@H]1CO[C@@H](CO)O1
- EC50 [1]: 34 µM
- EC90 [1]: > 100 µM
- EC50 (Hepatitis B virus): > 10 µM
- EC90 (Hepatitis B virus): > 10 µM
- CC50 (PBMC): > 100 µM
- CC50 (CCRF-CEM): > 100 µM
- CC50 (Vero): > 100 µM
- CC50 (HepG2): > 100 µM

Compound: CCCCCCCCCCCC(=O)Nc1nc(N)nc2c1ncn2[C@H]1CO[C@@H](CO)O1
- EC50 [1]: 3.6 µM
- EC90 [1]: 18 µM
- EC50 (Hepatitis B virus): > 10 µM
- EC90 (Hepatitis B virus): > 10 µM
- CC50 (PBMC): 60 µM
- CC50 (CCRF-CEM): 13 µM
- CC50 (Vero): 53 µM
- CC50 (HepG2): > 100 µM

Compound: Cc1cn([C@H]2C[C@H](N=[N+]=[N-])[C@@H](CO)O2)c(=O)[nH]c1=O [ZIDOVUDINE]
- EC50 [1]: 0.0037 µM
- EC90 [1]: 0.047 µM
- EC50 (Hepatitis B virus): > 10 µM
- EC90 (Hepatitis B virus): > 10 µM
- CC50 [2]: > 100 µM
- CC50 (CCRF-CEM): 14 µM
- CC50 (Vero): 56 µM
- CC50 (HepG2): > 100 µM

Compound: Nc1nc(N)c2ncn([C@H]3CO[C@@H](CO)O3)c2n1 [AMDOXOVIR]
- EC50 [1]: 0.45 µM
- EC90 [1]: 7.6 µM
- EC50 (Hepatitis B virus): 12 µM
- EC90 (Hepatitis B virus): > 100 µM
- CC50 (PBMC): > 100 µM
- CC50 (CCRF-CEM): > 100 µM
- CC50 (Vero): > 100 µM
- CC50 (HepG2): > 100 µM
